Results reported in the RNAGym collection of RNA variant scans (doi:10.1126/science.aae0568).
Variants at the floor of the assay were thinned out.

B1: tRNA (parent)
chain: GUUCCGUUGGCGUAAUGGUAACGCGUCUCCCUCCUAAGGAGAAGACUGCGGGUUCGAGUCCCGUACGGAACG

Variants of: B1
Experiment: yeast fitness relative to wild type (ratio to wild type); higher = fitter; tRNA-Arg(CCU), competitive growth, 37 C, YPD
Outline: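 Start and end populations of a pooled competition were compared by 100-nucleotide paired-end sequencing of gene amplicons. The Saccharomyces cerevisiae strains carried tRNA-Arg(CCU) gene variants at the native genomic locus, synthesised with a 3% per-site mutation rate at 69 sites, and competed in YPD at 37°C for 24 hours in six parallel replicates. Darwinian fitness relative to wild type was based on the change in genotype frequencies. Genotypes required ≥ 100 starting reads, and estimates < 0.5 were set to 0.5.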
Variant GUUCAGUUGGCGUAAUGGUAACGCGUCUCCCACCUAAGGAGAAGACUGCGGGUUCGAGUCCCGUACGGAACG [C5A U32A] has a yeast fitness of 0.784. In the case of GUUCCGUUGGCGUAAUGGUAACGCGUCUCCCUCCUAAGGAGAAGACUGCGGGUUCGAGUCCCGUACGGCGCG [A69C A70G], the yeast fitness is reported as 1.02. With GUUCCGCUGGCGUAAUGGUAACGCGUCUCUCUCCUAAGGAGAAAACUGCGGGUUCAAGUCCCGUACGGAACG [U7C C30U G44A G56A] the yeast fitness was 0.522. With GUUCCGUUGGCGUACUGGUAACGCGUCUCCCUCCUAAGGACAAGACUGUGGGUUCGAGUCCCGUACGCAACG [A15C G41C C49U G68C] the yeast fitness was at most 0.5. GUUCCGUUGGCGAAAUGGUAACGCGUCUCUCUACCAAGGAGAAGACUGCGGGUUCGAGUCCCGUACGGAACG [U13A C30U C33A U35C] showed a yeast fitness of 0.558. With GUUCCGUUGGCGUAAAGGUAACGCGUCUCCCUCCUAUGGAGAAGACUGCGGGUUCGAGUCCGGUACGGAACG [U16A A37U C62G] the yeast fitness was at most 0.5. GUUCUGUUGGCGUAAUGGUAACGCGUCUCCCUCCUAGGGAGACGACUGCGGGUUCGAGCCCUGUACGGAACG [C5U A37G A43C U59C C62U] showed a yeast fitness of at most 0.5. Work on GUUCCGUUGGCGUAAUGGUAAGGCGUCUCGCUCCUAAGGAGAAGUCUGCGGGUUCGAGUCCCGUACGGAACG [C22G C30G A45U] yielded a yeast fitness of at most 0.5. In the case of GUUCCGUUGGCGUAAUGGUAACGCGUCUCCCUCCUAAGGAGAAGACUGAGGGUGCGAGUCCCGUACGGAACG [C49A U54G], the yeast fitness is reported as 0.584. GUUCCGUUGGCGUAAUGGUCACGCGUCUCCCUCCUAAGGAGAAGACUGCGGGUUCGAGUCCCGUACGCAACG [A20C G68C] showed a yeast fitness of 0.689. GUUCCGUUGCGGUAAUGGUAAUGCGUCUCCCUCGUAAGGAGAAGACUGCGGGUUCGAGUCCCGUACGGCACG [G10C C11G C22U C34G A69C] showed a yeast fitness of 0.589. Variant GUUCCGUUGGCGUAAUGGUAACGCGUCUCCCUCCUAUGGAGAAGACUGGGGGUUCGAGUCCCGUACGGAACG [A37U C49G] has a yeast fitness of 0.652. GUUCCGUUGGAGUAAUGGUAACGCGUCUACCUCCUAAGGAGAAGAAUGCGGGUUCGAGUCCCGUACGGAGCG [C11A C29A C46A A70G] gave a yeast fitness of 0.541. GUUCCGUUGGCGUAAUGGUGACGCGUCUCCCCCCUAAGGAGAAGACAGCGGGUUCGAGUCCCGUACGGAACG [A20G U32C U47A] gave a yeast fitness of 0.626. In the case of GUUCGGUUGGCGAAAUGGUAACGCGUCUCCGUCCUAAGGAGAAGACUGCAGGUUCGAGUCCCGUCCGGAACG [C5G U13A C31G G50A A65C], the yeast fitness is reported as 0.58. For GUUCCGUUGGCGUAAUGGUAACGCGUCUCCCUCCUGAGGAGAAGGCUGCGGGUUCGAGUCCCGUUCGGAACG [A36G A45G A65U], the yeast fitness was 0.54. In the case of GUUCCGUUGGCGUAAUGGUAACGCAUCUCCCUCCUAUGGAGAAGACUGCGGGUUCGAGUCACGUACGGAACG [G25A A37U C61A], the yeast fitness is reported as 0.616. GCUGCCUUGGCGUAAUGAUAACGUGUAUCCCUCCCAAGGAAAAGACCGCGGGUUCGAGUCCCGUACGGAACG [U2C C4G G6C G18A C24U C27A U35C G41A U47C] showed a yeast fitness of at most 0.5. Work on GUUCCGUUGACGUAAUGGUAACGCGUCUCCCUCCUAAGGAGAAGACUGCAGGUUCGAGGCCAGUACGGAACG [G10A G50A U59G C62A] yielded a yeast fitness of at most 0.5. In the case of GUUCCGUUGGCGUAAUAGUAACGCGUCUCCCUCCUAAGGAGCAGACUGCGGGUUCGAGUCCCGUGCGGAACG [G17A A42C A65G], the yeast fitness is reported as at most 0.5. In the case of GUCCCGUUGGCGUAAUGGUAACGCGUCUCCCUCCUAAGGAGUAGACUGCGGGUUCGAGUCGCGUACGGAACG [U3C A42U C61G], the yeast fitness is reported as 0.66. For GUUCCGUUGGCGUAAUGGUAACGCGUCUCCGUCCUAAGGAGAAGACUGCGGGUUCGAGUCCCGCACGGAACG [C31G U64C], the yeast fitness was 0.777. For GUUCCGUUGGCGUAAUGGUAACGCGUCUCACACCGAAGGAGAAGACUGCGGGUUCGAGUCCCGUACAGAACG [C30A U32A U35G G67A], the yeast fitness was at most 0.5. Variant GUUCCGUUGGCGUAAUGGAAACGCGUCUCCCUCCUAAGGGGAAGACUGCGGGUUGGAGUCCCGUACGGAGCG [U19A A40G C55G A70G] has a yeast fitness of at most 0.5. Work on GUUCCGUUGGGGUAAUGGUAACGCGUCUCCGUCCUAAGGAGAAGACCGCGGGUUGGAGUCCCGUACGGAACG [C11G C31G U47C C55G] yielded a yeast fitness of at most 0.5. Variant GUUCCGUCGGCGUAAUGGUAUCGCGUCUCCCUCAUAAGGCGAAGACUGCGGGUUCGAGUCCCGUACGGAACG [U8C A21U C34A A40C] has a yeast fitness of 0.627. Work on GGUUCGUUGGCGUAAUGGUAACGCGUCUCCCUCCUUAGGAGAAGACUGCGGGUUCGAGUCCCGUACGGAACG [U2G C4U A36U] yielded a yeast fitness of 0.587. GUUCCGUUGGCGUAAUGGUAACGCGUUUCCCUGCUAAGGAGAGGACUACGGAUUCGAGUCCCGUACGGAACG [C27U C33G A43G G48A G52A] showed a yeast fitness of at most 0.5. GUUCCGUUGGCGUAAUGGUAACGCGUGUCCCUCCUAAGGAGACGAUUGCGGGUUCGAGUUCCGUACGGAACG [C27G A43C C46U C60U] showed a yeast fitness of 0.748. For GUUCCGUUGGCGUAAUGGUAACGCACCUCCCUCCUGAGGAGAAGACUGCGGGUUCGAGUCCCGUACGGAACG [G25A U26C A36G], the yeast fitness was 1.07. With GUUCAGUUGGCGUAAUGGUCAAGUGUCUCCUUCCUAAGGAGAAGACUGCGGGUUCGAGUCCCGUACGGAACG [C5A A20C C22A C24U C31U] the yeast fitness was 0.685. GUUCCGUUGGCGUAAUGGUAACGCGAUUCCCUCCUAAGGAGAAGACUGAGGGUUCGAGUCCCGCACGGAACG [U26A C27U C49A U64C] showed a yeast fitness of at most 0.5. With GUUCCGUUGGCCUAAUGGUAAUGCGUCUCCCUCCUAAGGAGAAGACUGCGGGUCCGAGUCCCGUUCGGAACG [G12C C22U U54C A65U] the yeast fitness was 0.531. With GUUCCAUUGGCGUAAUGGUAACGCGUCUCCAUCCUAAGGAAAAGUCUGCGGGUUCGACUCCCGUACGGAACG [G6A C31A G41A A45U G58C] the yeast fitness was at most 0.5. For GUUCCGUUGGCGUAAUGGCACCGCGUCUCCCUCCUAAGCAGAAGACUGCGGGUUCGAGUCUCGUACGGAACG [U19C A21C G39C C61U], the yeast fitness was at most 0.5. In the case of GUUCCGUUGGCGUCAUGGAAAUGCGUCUCCCUCCUAAGGAGAAGCCUGCGGGUUCGAGUCCCGUACGGAACG [A14C U19A C22U A45C], the yeast fitness is reported as at most 0.5. Variant GUUCCGUUGGCGUAAUGGUAACGCGUCUCCGUCCUGAGGAGAAGACUGCGGGUUCGAGUCCCGUACGGCACG [C31G A36G A69C] has a yeast fitness of 0.622.
